Bounds are passed on as bounds.

One assay deals with NCI-H1299. Nature of the assay: Antiproliferative activity against human H1299 cells after 48 hrs by MTS assay. The format is functional, cell-based. The note with it: NCI-H1299, 48 h. The method, boiled down: (§1)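 Cells grown in RPMI 1640 with 9% FBS at 37°C, 5% CO2. 3000-10000 cells/well were left to attach 12 h, then given compound at five concentrations, or DMSO as vehicle control, for 48 h. MTS was added for 3 h at 37°C and absorbance read at 490 nm. IC50 (50% growth inhibition) was taken from triplicate dose-response curves.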
In general terms: Tetrazolium assays rely on reduction of a dye to a coloured formazan, in cell work by metabolically active cells.

The test system of another assay is PC-3. Nature of the assay: Antiproliferative activity against human PC3 cells after 48 hrs by MTS assay. The format is functional, cell-based. Conditions: PC-3, 48 h. Put shortly: as §1
The test system of assay [1] is HCT-116. Nature of the assay: Antiproliferative activity against human HCT116 cells after 48 hrs by MTS assay. The format is functional, cell-based. The note with it: HCT-116, 48 h. The method, boiled down:
as §1

Assay [2] is described as follows: Antiproliferative activity against HELF after 48 hrs by MTS assay. Also noted: species or system Homo sapiens. The method, boiled down:
as §1

In a further assay the test system is HeLa. Kind of assay: Antiproliferative activity against human HeLa cells after 48 hrs by MTS assay. The format is functional, cell-based. The method, boiled down:
as §1

The next assay concerns the target Pyruvate kinase PKM (Homo sapiens, UniProt P14618). Nature of the assay: Activation of N-terminal His -tagged human PKM2 expressed in Escherichia coli BL21 using PEP as substrate measured at 30 secs intervals for between 3 and 6 mins by fluorescent pyruvate kinase-lactate dehydrogenase coupled assay.
The subject of assay [3] is HCT-116. Nature of the assay: Cell cycle arrest in human HCT116 cells assessed as accumulation at G2/M phase after 8 to 12 hrs by propidium iodide staining-based flow cytometric method. The format is functional. The method, boiled down:
(§2)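 HCT116 cells were exposed to DMSO or compound at 1.25, 2.5 or 5 μM; exposure is given as 8 h in the text and 12 h in the methods. Cells were harvested, washed twice in PBS and fixed in ice-cold ethanol at -4°C overnight. They were stained with propidium iodide (50 μg/mL) containing 0.1% RNase for 15 min in the dark at room temperature. Phase distribution was read by flow cytometry.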

The test system of assay [4] is HCT-116. Nature of the assay: Cell cycle arrest in human HCT116 cells assessed as accumulation at G2/M phase at 5 uM after 8 to 12 hrs by propidium iodide staining-based flow cytometric method (reference value: 21.28%). The format is functional. The method, boiled down:
as §2
(In general: A flow cytometer gives signals particle by particle.)

Assay [5] deals with HCT-116. Kind of assay: Cell cycle arrest in human HCT116 cells assessed as accumulation at G1 phase at 5 uM after 8 to 12 hrs by propidium iodide staining-based flow cytometric method (reference value: 40%). The format is functional. The method, boiled down:
as §2

Assay [6] relates to HCT-116. Nature of the assay: Cell cycle arrest in human HCT116 cells assessed as accumulation at G1 phase at 1.25 uM after 8 to 12 hrs by propidium iodide staining-based flow cytometric method (reference value: 40%). The format is functional. Put shortly:
as §2

Assay [7] has as its system HCT-116. Nature of the assay: Cell cycle arrest in human HCT116 cells assessed as accumulation at G1 phase at 2.5 uM after 8 to 12 hrs by propidium iodide staining-based flow cytometric method (reference value: 40%). The format is functional. Put shortly:
as §2

In assay [8] the test system is HCT-116. Nature of the assay: Cell cycle arrest in human HCT116 cells assessed as accumulation at S phase at 5 uM after 8 to 12 hrs by propidium iodide staining-based flow cytometric method (reference value: 43.38%). The format is functional. The method, boiled down:
as §2

Assay [9] relates to HCT-116. Nature of the assay: Cell cycle arrest in human HCT116 cells assessed as accumulation at G2/M phase at 1.25 uM after 8 to 12 hrs by propidium iodide staining-based flow cytometric method (reference value: 21.28%). The format is functional. The method, boiled down: as §2
The test system of assay [10] is HCT-116. Kind of assay: Cell cycle arrest in human HCT116 cells assessed as accumulation at S phase at 2.5 uM after 8 to 12 hrs by propidium iodide staining-based flow cytometric method (reference value: 43.38%). The format is functional. Put shortly:
as §2

Assay [11] concerns HCT-116. Kind of assay: Cell cycle arrest in human HCT116 cells assessed as accumulation at S phase at 1.25 uM after 8 to 12 hrs by propidium iodide staining-based flow cytometric method (reference value: 43.38%). The format is functional. Put shortly: as §2
In assay [12] the test system is HCT-116. Kind of assay: Cell cycle arrest in human HCT116 cells assessed as accumulation at G2/M phase at 2.5 uM after 8 to 12 hrs by propidium iodide staining-based flow cytometric method (reference value: 21.28%). The format is functional. The method, boiled down: as §2

Sequence of Pyruvate kinase PKM (P14618 whole entry): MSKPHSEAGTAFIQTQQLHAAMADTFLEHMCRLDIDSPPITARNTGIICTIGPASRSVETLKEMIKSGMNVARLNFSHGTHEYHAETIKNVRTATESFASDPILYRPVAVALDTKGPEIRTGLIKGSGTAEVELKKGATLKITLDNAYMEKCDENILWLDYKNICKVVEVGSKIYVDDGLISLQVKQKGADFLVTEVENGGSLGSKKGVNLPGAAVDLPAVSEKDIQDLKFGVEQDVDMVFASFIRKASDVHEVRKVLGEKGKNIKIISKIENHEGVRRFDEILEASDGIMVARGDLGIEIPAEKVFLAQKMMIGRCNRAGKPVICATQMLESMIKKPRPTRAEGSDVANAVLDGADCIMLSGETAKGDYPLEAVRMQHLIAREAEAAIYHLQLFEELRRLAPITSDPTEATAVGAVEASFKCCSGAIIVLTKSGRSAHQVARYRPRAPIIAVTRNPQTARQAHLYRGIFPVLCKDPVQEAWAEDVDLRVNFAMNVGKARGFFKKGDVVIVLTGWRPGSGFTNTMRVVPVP

As a reminder, the IC50 is the concentration needed to halve the response being measured. The low end stands for inhibition by little substance, the high end for a need for much substance. For orientation: AC50 means the concentration at which the activity in the assay is half-maximal. Read a high AC50 as weaker potency. Turning to `O=S(=O)(Nc1ccc(C2(O)CSC(=S)N2Cc2ccncc2)cc1)c1ccc2c(c1)OCCO2` (stereo unspecified), the IC50 is 750 nM in the assay on NCI-H1299; 700 nM in the assay on PC-3; 660 nM in the assay on HCT-116 [1]; 8310 nM in [2]; 470 nM in the assay with HeLa. The same compound displayed an AC50 on Pyruvate kinase PKM above 20000 nM.

In the case of `COc1cccc(S(=O)(=O)Nc2ccc(C3(O)CSC(=S)N3Cc3cccnc3)cc2)c1` (stereo unspecified), the half-maximal inhibitory concentration (IC50) worked out at 930 nM with NCI-H1299; 930 nM in the assay on PC-3; 2620 nM in the assay on HCT-116 [1]; 6900 nM in [2]; 590 nM with HeLa. Further, half-maximal activity on Pyruvate kinase PKM (AC50) was put at 5950 nM.

`O=S(=O)(Nc1ccc(C2(O)CSC(=S)N2Cc2ccc3nccn3c2)cc1)c1ccc2c(c1)OCCO2` (stereo unspecified): the IC50 in the assay on NCI-H1299 came to 790 nM; in the assay on PC-3, 1330 nM; in the assay with HCT-116 [1], 770 nM; in [2] it was 4910 nM; in the assay on HeLa, 450 nM. In addition, the AC50 on Pyruvate kinase PKM was found to be 7070 nM.

With `O=S(=O)(Nc1ccc(C2(O)CSC(=S)N2Cc2cccnc2)cc1)c1ccc2ccccc2c1` (stereo unspecified), the IC50 in the assay on NCI-H1299 turned out to be 810 nM; with PC-3, 1520 nM; in the assay on HCT-116 [1], 1650 nM; in [2], 8050 nM; in the assay on HeLa, 460 nM. At Pyruvate kinase PKM, this compound showed a half-maximal activity concentration (AC50) above 20000 nM.

In the case of `COc1ccc(S(=O)(=O)Nc2ccc(C3(O)CSC(=S)N3Cc3cccnc3)cc2)cc1` (stereo unspecified), the IC50 was found to be 960 nM with NCI-H1299; 1070 nM in the assay on PC-3; 1750 nM in the assay with HCT-116 [1]; 8630 nM in assay [2]; 480 nM in the assay on HeLa. The compound also gave a concentration at half-maximal activity (AC50) at Pyruvate kinase PKM of 4690 nM.

Turning to `O=S(=O)(Nc1ccc(C2(O)CSC(=S)N2Cc2cccnc2)cc1)c1ccc2c(c1)OCCO2` (stereo unspecified), the Activity result in the assay on HCT-116 [3] is “Dose-dependent effect”; in the assay with HCT-116 [4], 63.21%; with HCT-116 [5] it was 11.58%; with HCT-116 [6], 20.37%; with HCT-116 [7], 17.35%; with HCT-116 [8], 27.65%. The Activity came to 48.86% with HCT-116 [9], 23.99% with HCT-116 [10], 30.52% in the assay on HCT-116 [11] and 56.76% in the assay with HCT-116 [12]. Besides, the 50% inhibitory concentration (IC50) in the assay with NCI-H1299 is 690 nM; in the assay on PC-3, 660 nM; in the assay with HCT-116 [1], 810 nM; in assay [2], 11800 nM; with HeLa, 460 nM. Half-maximal activity at Pyruvate kinase PKM (AC50) was put at 3140 nM.

The values above are taken from ChEMBL document CHEMBL4138196, “Discovery and structure-activity relationship of novel 4-hydroxy-thiazolidine-2-thione derivatives as tumor cell specific pyruvate kinase M2 activators” (Eur J Med Chem, 2018).
